PHOSPHO1 inh – PHOSPHO1 (human) inhibition; recombinant PHOSPHO1, absorbance phosphatase assay; inhibition, % at 13.3 µM; hit rate 1.1% among 290,000; AID 1565; in the data active = inhibition above about 60%
Target sequence (Q8TCT1 whole entry, looked up): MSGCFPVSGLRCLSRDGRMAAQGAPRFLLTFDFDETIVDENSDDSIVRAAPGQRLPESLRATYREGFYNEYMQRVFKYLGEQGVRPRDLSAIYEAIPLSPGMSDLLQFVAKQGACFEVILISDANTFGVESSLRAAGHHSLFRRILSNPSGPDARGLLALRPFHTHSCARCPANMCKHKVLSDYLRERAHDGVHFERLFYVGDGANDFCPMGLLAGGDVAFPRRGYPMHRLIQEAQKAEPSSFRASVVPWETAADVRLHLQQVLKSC
TbHK1 inh – blocks Trypanosoma brucei hexokinase 1 activity; AID 1430; inhibition, % at 10 µM; recombinant TbHK1, G6PDH-coupled NADH A340; hit rate 0.11% among 220,000;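 active = inhibition of 50% or more in the single-dose primary screen; inactive = inhibition below 50%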
HKDC1 inh – blocks human hexokinase HKDC1 activity; Q2TB90; recombinant HKDC1, G6PDH/diaphorase resazurin coupled fluorescence; inhibition, % at 20 µM; hit rate 0.16% among 340,000;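 active = inhibition above about 35% when tested at 20 µM, limit read from the data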;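 note: plate controls were DMSO wells with enzyme for no effect and DMSO wells lacking enzyme for full effect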
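test system = in-house recombinant HK5 (HKDC1) enzyme | amount = HKDC1 at 5 µg/mL | control set = DMSO-enzyme wells negative, buffer-substituted wells positive | compound = one dose of 20 µM, 1% DMSO | schedule = reaction time 90 min, room temperature, protected from light | technique = resorufin fluorescence at 613 nm | reagent = glucose with 1 mM ATP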
PfG6PD inh – PfG6PD (Plasmodium falciparum) enzyme inhibition; PfGluPho enzyme, NADPH resazurin-diaphorase fluorescence; inhibition, % at 20 µM; hit rate 0.78% among 350,000; AID 504690;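 active = inhibition reaching at least a set limit at 20 µM in the primary screen, cut at about 59% in these data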;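 note: 0% = DMSO wells with substrate and 100% = DMSO wells lacking glucose-6-phosphate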
EP2 modulator – modulates human prostaglandin E2 receptor EP2 signaling | induction, % at 25 µM | P43116 | EP2-expressing cells, cAMP HTRF FRET, PGE2 co-stimulation | hit rate 0.83% among 260,000;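 active = compounds whose cAMP rise, as percent of the full-agonist control response, exceeds 60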;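 note: rat C6 glioma line stably carrying human EP2 under a CMV promoter; the protocol text gives 20 µM as final concentration; 100% = response of wells given 1 µM PGE2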
Target sequence (P43116 whole entry, looked up): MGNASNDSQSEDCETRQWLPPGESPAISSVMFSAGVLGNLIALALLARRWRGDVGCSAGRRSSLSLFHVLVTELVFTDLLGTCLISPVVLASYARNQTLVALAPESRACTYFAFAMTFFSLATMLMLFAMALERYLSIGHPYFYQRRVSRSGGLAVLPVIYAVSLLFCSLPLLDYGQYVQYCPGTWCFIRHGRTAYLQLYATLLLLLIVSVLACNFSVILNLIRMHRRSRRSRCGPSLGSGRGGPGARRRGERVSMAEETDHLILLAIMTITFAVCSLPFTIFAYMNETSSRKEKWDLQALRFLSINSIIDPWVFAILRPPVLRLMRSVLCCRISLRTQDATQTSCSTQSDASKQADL
PGE2 EP2 inh – blocks the human prostaglandin E2 receptor EP2; hit rate 0.52% among 260,000; AID 1422; C6 glioma cells expressing human EP2, cAMP TR-FRET; cells stimulated with saturating PGE2; inhibition, % at 25 µM;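 active = percent inhibition above 40 after rounding to a whole number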;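 note: rat C6 glioma host cells with rolipram phosphodiesterase inhibitor present; the protocol text gives 20 µM as final concentration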
The depositor's hits bear a star; ! = not active in a repeat. Rows were chosen to be rich in hits. Some 2.5% of all compounds tested hit in one or more screens of this group.

What do the screens show for `CCC(C(=O)OC)n1c(-c2ccccc2)nc2ccccc2c1=O` (stereo not drawn)?
PHOSPHO1 inh: 6.1; TbHK1 inh: -2.6; HKDC1 inh: -5.8; PfG6PD inh: 1.9; EP2 modulator: 68.6*!; PGE2 EP2 inh: 7.3

What do the screens show for `S=C(Nc1ccc2nc(-c3ccccn3)c(-c3ccccn3)nc2c1)N1CCCCC1`?
PHOSPHO1 inh: 87.4*; TbHK1 inh: -18.3; HKDC1 inh: 16.3; PfG6PD inh: 57.1; EP2 modulator: -6.9; PGE2 EP2 inh: 14.0

Results for Cc1ccnn1CCC(=O)N[C@@H](Cn1nnc2ccccc21)C(C)C ?
EP2 modulator: -20.7; PGE2 EP2 inh: 7.8

What do the screens show for `Nc1nc2ccccc2n1/N=C/c1cccnc1`?
TbHK1 inh: -22.3; HKDC1 inh: -4.9; PfG6PD inh: 18.6; EP2 modulator: -25.3; PGE2 EP2 inh: 13.1

What do the screens show for `CSc1sc2ccccc2[n+]1CCCS(=O)(=O)[O-]`?
PHOSPHO1 inh: 88.7*; TbHK1 inh: -5.7; HKDC1 inh: -8.8; PfG6PD inh: -5.2; EP2 modulator: 10.6; PGE2 EP2 inh: 5.5

What do the screens show for `O=C(c1cccc(Cl)c1)N1N=C(C(F)(F)F)CC1(O)C1CCCCC1` (stereo not drawn)?
EP2 modulator: 85.3*; PGE2 EP2 inh: 11.2

Results for Cc1ccc(NC(=O)CN2CC(C)SC2=NC2CCCCC2)cc1 (stereo not drawn) ?
PHOSPHO1 inh: 73.7*; TbHK1 inh: 5.6; HKDC1 inh: -2.9; PfG6PD inh: -12.2; EP2 modulator: 2.3; PGE2 EP2 inh: 7.3

What do the screens show for `COC(Cc1n[nH]c(=S)n1-c1ccccc1)OC`?
PHOSPHO1 inh: 79.0*; TbHK1 inh: 2.9; HKDC1 inh: -4.1; PfG6PD inh: 31.4; EP2 modulator: -2.8; PGE2 EP2 inh: 3.3

What do the screens show for `CCOC(=O)CSC1=C(C#N)C(=O)NC(c2ccc(OC)cc2)S1` (stereo not drawn)?
PHOSPHO1 inh: 87.4*; TbHK1 inh: -49.5; HKDC1 inh: 3.0; PfG6PD inh: 8.1; EP2 modulator: 5.2; PGE2 EP2 inh: 3.6

Results for Cc1ccsc1/C=N/n1c(-c2ccco2)n[nH]c1=S ?
PHOSPHO1 inh: 62.0*; TbHK1 inh: 4.3; HKDC1 inh: 1.9; PfG6PD inh: 30.9; EP2 modulator: -0.7; PGE2 EP2 inh: 5.7

What do the screens show for `C=CCn1c(Cc2c(C)[nH]c3ccccc23)nnc1SCC(=O)Nc1ccc(OC)cc1`?
EP2 modulator: -29.3; PGE2 EP2 inh: 3.8

Results for CC(C)Oc1ccc(CC(=O)NNC(=S)Nc2ccccc2)cc1 ?
PHOSPHO1 inh: 15.9; TbHK1 inh: 0.6; HKDC1 inh: -7.6; PfG6PD inh: -2.9; EP2 modulator: -20.7; PGE2 EP2 inh: 12.1

What do the screens show for `COc1cc(OC)c(C2CC(=O)N3CN(c4ccccc4C)CSC3=C2C#N)cc1OC` (stereo not drawn)?
PHOSPHO1 inh: 10.7; TbHK1 inh: -17.7; EP2 modulator: 39.9; PGE2 EP2 inh: 2.3

How did CCC(C)(C)n1nnnc1C(c1ccncc1)N1CCN(c2cccc(C(F)(F)F)c2)CC1 (stereo not drawn) do in these assays?
EP2 modulator: -10.3; PGE2 EP2 inh: 14.0

Results for COC(=O)[C@H]1CCc2ccccc2N1C(=O)CCc1ccccc1 ?
EP2 modulator: 1.5

What do the screens show for `Cc1ccc2ccccc2c1CSc1nc(N)nc2c1ncn2CC(C)C`?
HKDC1 inh: 2.6; PfG6PD inh: 15.5; EP2 modulator: -24.2; PGE2 EP2 inh: 56.9*

How did CCc1nc(SCC(=O)c2ccc3c(c2)OCCO3)c2ccccc2n1 do in these assays?
PHOSPHO1 inh: 1.8; TbHK1 inh: -3.5; HKDC1 inh: -9.3; PfG6PD inh: 8.2; EP2 modulator: -50.0; PGE2 EP2 inh: 14.0

How did Cc1cc(C(=O)CSc2nnnn2-c2ccccc2)c(C)n1CCc1ccccc1 do in these assays?
PHOSPHO1 inh: 83.7*; TbHK1 inh: 10.4; HKDC1 inh: 4.1; PfG6PD inh: -3.2; EP2 modulator: 43.6; PGE2 EP2 inh: 5.4

Results for CC/C(=C\C(=O)c1cccnc1)Nc1ccc(C)c(C)c1 ?
PHOSPHO1 inh: 96.2*; TbHK1 inh: -33.5; HKDC1 inh: -1.4; PfG6PD inh: -4.5; EP2 modulator: 19.0; PGE2 EP2 inh: 14.7

What do the screens show for `CCOC(=O)c1c(-c2ccccc2)csc1NC(=S)NC`?
PHOSPHO1 inh: -22.7; TbHK1 inh: 24.8; HKDC1 inh: 7.4; PfG6PD inh: -11.0; EP2 modulator: 32.7; PGE2 EP2 inh: 18.9

Results for C=CCn1c(SCCN2C(=O)c3ccccc3C2=O)nc2scc(-c3ccccc3)c2c1=O ?
PHOSPHO1 inh: 9.9; TbHK1 inh: -13.5; HKDC1 inh: 1.5; PfG6PD inh: 2.5; EP2 modulator: -4.5; PGE2 EP2 inh: 66.1*

How did CCOC(=O)C(C)n1nc(CC)n2c(cc3oc(C)cc32)c1=O (stereo not drawn) do in these assays?
EP2 modulator: -39.3; PGE2 EP2 inh: 4.5

What do the screens show for `CC(C)OC(=O)CC(=O)c1sc2nc3c(cc2c1N)CN(C)CC3`?
PHOSPHO1 inh: 81.5*; TbHK1 inh: -68.2; HKDC1 inh: 9.8; PfG6PD inh: 47.0; EP2 modulator: -5.5; PGE2 EP2 inh: 8.1

Results for Cc1ccc(-c2nnn(CC(=O)NC3CC3)n2)cc1 ?
EP2 modulator: 4.8; PGE2 EP2 inh: 14.7

Results for COc1ccc(CN(CCCn2ccnc2)Cc2cnc(N)nc2)cc1 ?
EP2 modulator: 11.9; PGE2 EP2 inh: 7.5

What do the screens show for `Cc1ccc(-n2c(SCc3cc(=O)n4ccsc4n3)nnc2-c2cccnc2)c(C)c1`?
PHOSPHO1 inh: 61.1*; TbHK1 inh: -4.9; HKDC1 inh: -5.7; PfG6PD inh: 49.3; EP2 modulator: 15.3

Results for CCn1c(=S)ccc2ccc(OC)cc21 ?
PHOSPHO1 inh: 27.6; TbHK1 inh: -7.4; HKDC1 inh: -11.5; PfG6PD inh: 9.2; EP2 modulator: 8.2; PGE2 EP2 inh: 14.3

How did COc1ccc([N+](=O)[O-])cc1NCc1ccccc1 do in these assays?
PHOSPHO1 inh: 9.1; TbHK1 inh: -7.8; HKDC1 inh: -2.2; PfG6PD inh: 20.5; EP2 modulator: 18.7; PGE2 EP2 inh: 15.4

How did Clc1ccccc1-c1ncc2ccccn12 do in these assays?
PHOSPHO1 inh: 60.9*; TbHK1 inh: -10.6; HKDC1 inh: -4.4; PfG6PD inh: 2.1; EP2 modulator: 44.6; PGE2 EP2 inh: 9.6

How did Brc1cc2c(cc1/C=N/Nc1nc3ccccc3s1)OCO2 do in these assays?
PHOSPHO1 inh: 23.5; TbHK1 inh: -14.7; HKDC1 inh: -4.3; PfG6PD inh: 6.9; EP2 modulator: -28.2; PGE2 EP2 inh: 41.1*

What do the screens show for `CC1(C)Cc2c(c(N3CCCC3)nc3sc4c(N5CCN(CCO)CC5)ncnc4c23)CO1`?
PHOSPHO1 inh: -7.7; TbHK1 inh: -64.4; HKDC1 inh: 13.7; PfG6PD inh: 19.1; EP2 modulator: 30.7

Results for c1cc(N2CCCC2)ccc1C(c1nnnn1C1CCCCC1)N1CCOCC1 (stereo not drawn) ?
PHOSPHO1 inh: 92.2*; TbHK1 inh: 1.4; HKDC1 inh: 16.5; PfG6PD inh: -1.4; EP2 modulator: 11.3; PGE2 EP2 inh: 5.0
